Here are results for 24 compounds from ChEMBL document CHEMBL3400141, “Substituted piperazines as nootropic agents: 2- or 3-phenyl derivatives structurally related to the cognition-enhancer DM235” (Bioorg Med Chem Lett, 2015).

Structures are written as SMILES. A value given as a limit tells only on which side of the number the result lay.

The test system of the test is Mus musculus. Put plainly: Cognition enhancing activity in sc dosed mouse assessed as reversal of scopolamine-induced amnesia measured up to 24 hrs treated 20 mins before training session by passive-avoidance test. Type of test: functional. The conditions noted are these: read-out: MED. In outline:
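Mouse passive-avoidance test (Jarvik and Kopp, slightly modified). Compounds in DMSO/saline (1:10), given s.c. 20 min before training, tested in a 1:10 dose-dilution sequence. Amnesia induced by scopolamine 1.5 mg/kg i.p. immediately after punishment. Mean of 8–16 mice per group; activity reported as minimal effective dose (MED, mg/kg).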

`O=C1c2ccccc2C2CN(S(=O)(=O)c3ccc(F)cc3)CCN12` (centres undefined): the minimal effective dose was 0.1 mg/kg.
Under `CC(=O)N1CCN(S(=O)(=O)c2ccc(F)cc2)CC1c1ccccc1` (centres undefined) stands above 10 mg/kg; under `CC(=O)N1CCN(S(=O)(=O)c2ccc(F)cc2)C(c2ccccc2)C1` (centres undefined), 10 mg/kg.
Under `NC(=O)CN1CCCC1=O` [PIRACETAM] stands 30 mg/kg; under `O=C(c1ccccc1)N1CCNC(c2ccccc2)C1` (racemic), above 10 mg/kg.
In the case of `CCC(=O)N1CCN(C(=O)c2ccccc2)C[C@@H]1c1ccccc1`, the minimal effective dose turned out to be 1 mg/kg.
In the case of `CC(=O)N1CCN(S(=O)(=O)c2ccc(F)cc2)CC1C` (centres undefined), the minimal effective dose was 1 mg/kg.
`CCC(=O)N1CCN(C(=O)c2ccccc2)CC1c1ccccc1` (racemic): the minimal effective dose amounted to 0.1 mg/kg.
Take `CCC(=O)N1CCN2C(=O)c3ccccc3C2C1` (centres undefined): the minimal effective dose was above 10 mg/kg.
On to `O=S(=O)(c1ccc(F)cc1)N1CCNC(c2ccccc2)C1` (centres undefined), for which the minimal effective dose is above 10 mg/kg.
With `CCC(=O)N1CCN(C(=O)c2ccccc2)CC1Cc1ccccc1` (centres undefined), the minimal effective dose worked out at 1 mg/kg.
`CCC(=O)N1CCN(C(=O)c2ccccc2)CC1` [SUNIFIRAM]: the minimal effective dose was found to be 0.001 mg/kg.
Consider `O=C1CCC2CN(S(=O)(=O)c3ccc(F)cc3)CCN12` (centres undefined) [UNIFIRAM], for which the minimal effective dose came to 0.001 mg/kg.
Under `CCC(=O)N1CCN(C(=O)c2ccccc2)CC1C` (centres undefined) stands above 10 mg/kg.
With `CCC(=O)N1CCNC(c2ccccc2)C1` (centres undefined), the minimal effective dose is above 10 mg/kg.
As to `CCC(=O)N1CCN(C(=O)c2ccccc2)C(C)C1` (centres undefined), the minimal effective dose was found to be 0.1 mg/kg.
Under `CC(=O)N1CCNC(c2ccccc2)C1` (centres undefined) stands above 10 mg/kg; under `CCC(=O)N1CCN(C(=O)c2ccccc2)C[C@H]1c1ccccc1`, 0.1 mg/kg; under `CC(=O)N1CCN(S(=O)(=O)c2ccc(F)cc2)CC1`, 0.01 mg/kg.
Under `CCC(=O)N1CCN(C(=O)c2ccccc2)C(c2ccccc2)C1` (centres undefined) stands 1 mg/kg; under `O=C(c1ccccc1)N1CCNCC1`, 0.1 mg/kg.
Under `CCC(=O)N1CCN(C(=O)c2ccccc2)C(Cc2ccccc2)C1` (centres undefined) stands 1 mg/kg.
As to `CC(=O)N1CCN(S(=O)(=O)c2ccc(F)cc2)C(C)C1` (centres undefined), the minimal effective dose was 0.1 mg/kg.
Under `CCC(=O)N1CCNCC1` stands 0.1 mg/kg.
